# Measurements from PMC2949545 (Environment international, 2010).
# Several values for one entry are separate records, joined by “and”; a condition that tells them apart may be missing. Equal entries are not always repeated. Where two headings read alike, the source gives them in different places.
# Columns and labels:
# LacI gene [1] = test: BigBlue lacI mutant and mutation frequency analysis, female liver; assay type: in vivo, F344 BigBlue rats; conditions: for Mutants per 10^6 plaques (mutant frequency): 4 weekly i.p. injections, sacrifice PND75; for Mutation Frequency (MF) ± SE (corrected) / Number of Mutations (corrected): after sequencing; for Number of Mutations (corrected): duplicates and non-mutants excluded
# How it was run: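 Female F344 BigBlue rats (lacI transgene), 4/group, got i.p. test compound, positive control or corn oil (5 ml/kg) weekly on PND 37, 44, 51, 58 and were killed on PND75. Genomic DNA from 50 mg central liver was lambda-packaged, infected into E. coli and plated in X-gal top agar overnight. Blue plaques were counted, with >100,000 pfu/animal. Mutant frequency = blue plaques/pfu, per 10^6 ± SE.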
# LacI gene [2] = test: LacI gene sequencing, type of mutations; assay type: in vivo, F344 BigBlue rats; conditions: female liver; for Deletions, distinct mutations / Insertions, distinct mutations / Transitions, distinct mutations / Transversions, distinct mutations: number; for frameshift mutations (deletions and insertions), % of all mutations: solvent controls 18%
# [3] = Body weight gain during the study period; assay type: in vivo, F344 BigBlue rats; conditions: for reduction of weight gain during the treatment period: versus control; for effect on weight gain compared to control: either gender
# F344 BigBlue rats [4] = test: Organ weights normalized to body weight; assay type: in vivo; conditions: for impact on liver, lung and spleen weights: versus corn oil controls
# How it was run: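 Rats of both genders, 4/group, were given 4 weekly i.p. doses in corn oil and killed on PND75 by CO2 then cervical dislocation. Liver and other organs were excised and weighed, and weights were expressed as g per 100 g body weight. ANOVA used treatment, gender and their interaction.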
# F344 BigBlue rats [5] = test: Histological analysis of spleen, lung and liver; assay type: in vivo; conditions: animal 1 – 4
# How it was run: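 In both genders, frozen tissue sampled at PND75 sacrifice (4 weekly i.p. doses, 4 rats/group) was cut into four-micron sections. Sections were stained with hematoxylin/eosin and examined by light microscopy for histological anomalies in each animal.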
# liver mRNA = test: Gene expression analysis of female liver RNA; assay type: in vivo, F344 BigBlue rats; conditions: for number of unique genes significantly changed: p < 0.0001 and fold change > 5 versus corn oil control, pooled RNA
# F344 BigBlue rats [6] = conditions: Male; animal 1 – 4; previously reported; ref Lehmann et al. 2007; Maddox et al. 2008; cited from earlier work
# LacI = conditions: ref Lehmann et al. 2007, cited from earlier work; for frameshift mutations, % of mutations: male livers, control 19%
# [7] = ref Li et al. 1997; cited from earlier work
# [8] = ref Espandiari et al. 2004; cited from earlier work
# Sprague Dawley rat = conditions: female Sprague Dawley rats; ref http://ntp.niehs.nih.gov/; cited from earlier work
# [9] = versus corn oil control, up-regulated
structure (smiles),measurement,setting,value
"Cc1ccc2cc3c(ccc4ccccc43)c3c2c1CC3 [3-MC, 3-Methylcholanthrene, reference compound]",significance of the increase in mutation frequency compared to control,LacI gene [1],failed marginally to reach statistical significance
same,Mutants per 10^6 plaques (mutant frequency),LacI gene [1],48.4 per 10^6 plaques
same,Mutation Frequency (MF) ± SE (corrected),LacI gene [1],43.5 per 10^6 pfu and 43.5 ± 14.8 per 10^6 pfu
same,Number of Mutations (corrected),LacI gene [1],28
same,"Deletions, % of total",LacI gene [2],18%
same,"Insertions, % of total",LacI gene [2],14%
same,Total Mutations,LacI gene [2],28
same,"Transitions, % of total",LacI gene [2],32%
same,"Transversions, % of total",LacI gene [2],36%
same,"frameshift mutations (deletions and insertions) observed, number",LacI gene [2]; expected 5 from solvent control proportions,9
same,"Deletions, distinct mutations",LacI gene [2],5
same,"Insertions, distinct mutations",LacI gene [2],4
same,"Transitions, distinct mutations",LacI gene [2],9
same,"Transversions, distinct mutations",LacI gene [2],10
same,"frameshift mutations (deletions and insertions), % of all mutations",LacI gene [2],32%
same,Weight Gain (average ± StDev),"[3]; Female, control 80.7 ± 7.42",61.8 ± 7.78 ^# gram
same,Weight Gain (average ± StDev),"[3]; Male, control 159.7 ± 7.63",90.4 ± 25.6 gram
same,reduction of weight gain during the treatment period,[3]; females,23%
same,reduction of weight gain during the treatment period,[3]; males,43%
same,increase in liver mass compared to corn oil controls,F344 BigBlue rats [4]; female rats,over 30%
same,increase in lung mass compared to corn oil controls,F344 BigBlue rats [4]; female rats,over 30%
same,increase in spleen mass compared to corn oil controls,F344 BigBlue rats [4]; female rats,over 30%
same,liver weight relative to body weight compared to corn oil treated rats,F344 BigBlue rats [4]; female rats,nearly doubled in weight per grams of body weight
same,relative lung weight,F344 BigBlue rats [4]; female rats,more than doubling of the relative lung weight
same,"spleen, thymus and adrenal gland weights relative to controls",F344 BigBlue rats [4]; females,increased spleen weights and decreased the thymus and adrenal gland weights
same,"Organ Pathology, LIVER",F344 BigBlue rats [5]; Female,"only scattered foci of necrosis, prominent Kupffer cells and focal perilobular lymphocytes in two of the four animals"
same,"Organ Pathology, LUNG",F344 BigBlue rats [5]; Female,1: Bronchopneumonia with what looks like early ARDS. Pulmonary edema 2: Bronchopneumonia with what looks like early ARDS more so than #1. Pulmonary edema. 3: Focal acute inflammation with increased intra-alveolar macrophages 4: No abnormality.
same,"Organ Pathology, SPLEEN",F344 BigBlue rats [5]; Female,No abnormality
same,"Organ Pathology, SPLEEN",F344 BigBlue rats [5]; Male,No abnormality
same,number of unique genes significantly changed,liver mRNA,Seventyfive
same,calca (calcitonin/calcitonin-related polypeptide a) expression,liver mRNA; versus corn oil control,up regulated
same,csda (cold shock domain protein A) expression,liver mRNA; versus corn oil control,up regulated
same,trib3 (tribbles homolog 3) expression,liver mRNA; versus corn oil control,up regulated
same,CYP1A2 gene expression increase,"liver mRNA; versus corn oil control, up",58 fold
same,UGT1A2 gene expression increase,"liver mRNA; versus corn oil control, up",13 fold
same,akr7a3 (aldo-keto reductases 7a3) expression change,"liver mRNA; versus corn oil control, up",16 fold
same,bcl10 (B-cell CLL/lymphoma 10) expression change,"liver mRNA; versus corn oil control, up",16.3 fold
same,ephx1 (epoxide hydrolase 1) expression change,"liver mRNA; versus corn oil control, up",9.9 fold
same,gdnf (glial cell derived neurotrophic factor) expression change,"liver mRNA; versus corn oil control, up",6.0 fold
same,glrx1 (glutaredoxin 1) expression change,"liver mRNA; versus corn oil control, up",10.2 fold
same,hmox1 (heme oxygenase 1) expression change,"liver mRNA; versus corn oil control, up",16.3 fold
same,mgst2 (microsomal glutathione S-transferase 2) expression change,"liver mRNA; versus corn oil control, up",7.9 fold
same,ptgs1 (prostaglandin-endoperoxide synthase 1) expression change,"liver mRNA; versus corn oil control, up",27.8 fold
same,smarcb1 expression change,"liver mRNA; versus corn oil control, up",8.5 fold
same,"Organ Pathology, LIVER",F344 BigBlue rats [6],"centrilobular necrosis, in some cases severe, was the dominat finding"
same,"Organ Pathology, LUNG",F344 BigBlue rats [6],1: No abnormality 2 + 3: Focal perivascular lymphocytes. 4: Focal perivascular lymphocytes with increased intra-alveolar macrophages.
same,"frameshift mutations, % of mutations",LacI,27%
same,increase in mutation frequency,"LacI; male rodents, liver",about 5 fold
same,persistence in the liver,[7],2 weeks
Oc1ccc(-c2ccc(Cl)cc2)cc1 [4′-OH-PCB3],significance of the increase in mutation frequency compared to control,LacI gene [1],neither PCB3 (p=0.429) nor 4′-OH-PCB3 (p=0.581) increased the mutation frequency significantly
same,Mutants per 10^6 plaques (mutant frequency),LacI gene [1],27.3 per 10^6 plaques
same,Mutation Frequency (MF) ± SE (corrected),LacI gene [1],27.2 ± 6.6 per 10^6 pfu
same,Number of Mutations (corrected),LacI gene [1],19
same,"Deletions, % of total",LacI gene [2],12%
same,"Insertions, % of total",LacI gene [2],24%
same,"Transitions, % of total",LacI gene [2],35%
same,"Transversions, % of total",LacI gene [2],29%
same,"Deletions, distinct mutations",LacI gene [2],2
same,"Insertions, distinct mutations",LacI gene [2],4
same,"Transitions, distinct mutations",LacI gene [2],6
same,"Transversions, distinct mutations",LacI gene [2],5
same,"frameshift mutations (deletions and insertions), % of all mutations",LacI gene [2],36%
same,Weight Gain (average ± StDev),"[3]; Female, control 80.7 ± 7.42",85.3 ± 4.13 gram
same,Weight Gain (average ± StDev),"[3]; Male, control 159.7 ± 7.63",129.6 ± 17.50 gram
same,effect on weight gain compared to control,[3],Neither PCB3 nor 4′-OH-PCB3 had a significant effect on weight gain in either gender
same,"impact on liver, lung and spleen weights",F344 BigBlue rats [4],no statistically significant impact
same,"Organ Pathology, LIVER",F344 BigBlue rats [5]; Female,"rare acidophilic bodies, but 3 of 4 animals had patchy hepatocellular necrosis and chronic inflammation and 1: Rare acidophilic bodies with patchy hepatocellular necrosis and chronic inflammation. 2 + 3: Rare acidophilic bodies with patchy hepatocellular necrosis and chronic inflammation. 4: Scattered acidophilic bodies with dilated sinusoids."
same,"Organ Pathology, LUNG",F344 BigBlue rats [5]; Female,1: Minimal acute inflammation 2: Almost normal with focal perivascular lymphocytes. 3: No abnormality. 4: Patchy bronchopneumonia with early ARDS. Perivascular lymphocytes increased
same,"Organ Pathology, SPLEEN",F344 BigBlue rats [5]; Female,1 – 4: Reduced mantle
same,"Organ Pathology, SPLEEN",F344 BigBlue rats [5]; Male,1: No abnormality 2 + 3: Reduced mantle with focally increased neutrophils. 4: Reduced mantle with focally increased neutrophils with red pulp congestion.
same,number of unique genes significantly changed,liver mRNA,157
same,cul1 (cullin 1) expression change,"liver mRNA; versus corn oil control, down",36.3 fold
same,ei24 (etoposide induced 2.4 mRNA) expression change,"liver mRNA; versus corn oil control, down",28.1 fold
same,cyp2b2 expression change,"liver mRNA; versus corn oil control, down-regulated",~19 fold
same,aqp2 (aquaporin 2) expression change,"liver mRNA; versus corn oil control, up",6.6 fold
same,bnip3l (BCL2/adenovirus E1B interacting protein 3-like) expression change,"liver mRNA; versus corn oil control, up",5.8 fold
same,kdr (kinase insert domain protein receptor) expression change,"liver mRNA; versus corn oil control, up",6.4 fold
same,sh3glb1 (SH3-domain GRB2-like endophilin B1) expression change,"liver mRNA; versus corn oil control, up",6.3 fold
same,stat1 (signal transducer and activator of transcription 1) expression change,"liver mRNA; versus corn oil control, up",10.6 fold
same,syvn1 (synovial apoptosis inhibitor 1) expression change,"liver mRNA; versus corn oil control, up",26.7 fold
same,Cyp2j4 expression change,liver mRNA; [9],8.8 fold
same,sult1b1 (sulfotransforase 1b1) expression change,liver mRNA; [9],~7 fold
same,"Organ Pathology, LIVER",F344 BigBlue rats [6],"all four male 4′-OH-PCB3 livers showed dilated sinosoids and 1: dilated sinusoids, rare acidophil body. No obvious inflammation. 2, 3, and 4: dilated sinusoids,. Focal lymphocyte cluster with rare acidophil body. Minimal portal tract inflammation."
same,"Organ Pathology, LUNG",F344 BigBlue rats [6],1 + 2: No abnormality. 3 + 4: Minimal perivascular lymphocytes.
same,"frameshift mutations, % of mutations",LacI,22%
same,result in the modified Solt-Farber Initiation Protocol,[8],positive
"Clc1ccc(-c2ccccc2)cc1 [PCB3, 4-chlorobiphenyl]",significance of the increase in mutation frequency compared to control,LacI gene [1],neither PCB3 (p=0.429) nor 4′-OH-PCB3 (p=0.581) increased the mutation frequency significantly
same,Mutants per 10^6 plaques (mutant frequency),LacI gene [1],30.3 per 10^6 plaques
same,Mutation Frequency (MF) ± SE (corrected),LacI gene [1],30.3 ± 17.9 per 10^6 pfu
same,Number of Mutations (corrected),LacI gene [1],15
same,"Deletions, % of total",LacI gene [2],7%
same,"Insertions, % of total",LacI gene [2],20%
same,Total Mutations,LacI gene [2],15
same,"Transitions, % of total",LacI gene [2],53%
same,"Transversions, % of total",LacI gene [2],20%
same,"Deletions, distinct mutations",LacI gene [2],1
same,"Insertions, distinct mutations",LacI gene [2],3
same,"Transitions, distinct mutations",LacI gene [2],8
same,"Transversions, distinct mutations",LacI gene [2],3
same,Weight Gain (average ± StDev),"[3]; Female, control 80.7 ± 7.42",79.6 ± 4.51 gram
same,Weight Gain (average ± StDev),"[3]; Male, control 159.7 ± 7.63",146.1 ± 7.99 gram
same,effect on weight gain compared to control,[3],Neither PCB3 nor 4′-OH-PCB3 had a significant effect on weight gain in either gender
same,"impact on liver, lung and spleen weights",F344 BigBlue rats [4],no statistically significant impact
same,"Organ Pathology, LIVER",F344 BigBlue rats [5]; Female,all female PCB3 livers had acidophilic bodies and two animals also showed patchy hepatocellular necrosis and 1 + 2: Scattered acidophilic bodies 3: Centrilobular acidophilic bodies and patchy hepatocellular necrosis. 4: Centrilobular acidophilic bodies and patchy hepatocellular necrosis.
same,"Organ Pathology, LUNG",F344 BigBlue rats [5]; Female,1: Focal acute inflammation 2: Minimal acute inflammation with areas of atelectasis 3: Minimal acute inflammation 4: Patchy bronchopneumonia with early ARDS. Perivascular lymphocytes increased.
same,"Organ Pathology, SPLEEN",F344 BigBlue rats [5]; Female,No abnormality
same,"Organ Pathology, SPLEEN",F344 BigBlue rats [5]; Male,No abnormality
same,number of unique genes significantly changed,liver mRNA,86
same,CYP mRNA in the liver,liver mRNA; versus corn oil control,No CYP mRNA increase
same,Jun expression change,"liver mRNA; versus corn oil control, up",55.9 fold
same,avpr1a (arginine vasopressin receptor 1A) expression change,"liver mRNA; versus corn oil control, up",7.3 fold
same,cfdp1 (craniofacial development protein 1) expression change,"liver mRNA; versus corn oil control, up",6.2 fold
same,cps1 (carbamoyl-phosphate synthetase 1) expression change,"liver mRNA; versus corn oil control, up",6.7 fold
same,hmox1 (heme oxygenase 1) expression change,"liver mRNA; versus corn oil control, up",5.8 fold
same,kdr (kinase insert domain protein receptor) expression change,"liver mRNA; versus corn oil control, up",5.5 fold
same,lrrc59 (leucine rich repeat containing 59) expression change,"liver mRNA; versus corn oil control, up",33.1 fold
same,mbd2 (Methyl-CpG-binding protein) expression change,"liver mRNA; versus corn oil control, up",6.9 fold
same,mrpl23 (mitochondrial ribosomal protein L23) expression change,"liver mRNA; versus corn oil control, up",223.3 fold
same,sult1b1 (sulfotransforase 1b1) expression change,liver mRNA; [9],~7 fold
"Clc1ccc(-c2cc(Cl)c(Cl)cc2Cl)cc1Cl [PCB 118, 2,3′,4,4′,5-pentachloro-biphenyl]",carcinogenicity in chronic carcinogenicity studies,Sprague Dawley rat,clear evidence
"Clc1ccc(-c2cc(Cl)c(Cl)c(Cl)c2)cc1Cl [PCB 126, 3,3′,4,4′,5-pentachlorobiphenyl]",carcinogenicity in chronic carcinogenicity studies,Sprague Dawley rat,clear evidence
